In ChEMBL document CHEMBL1275351, “Novel spirotetracyclic zwitterionic dual H(1)/5-HT(2A) receptor antagonists for the treatment of sleep disorders” (J Med Chem, 2010):

How the values were obtained:
Histamine H1 receptor [1] = biological target: Histamine H1 receptor (Homo sapiens, UniProt P35367); assay: Antagonist activity against human histamine H1 receptor expressed in CHO cells by FLIPR assay; type: functional, cell-based
[2] = biological target: 5-hydroxytryptamine receptor 2A (Homo sapiens, UniProt P28223); assay: Antagonist activity at human 5HT2A receptor expressed in HEK cells assessed as inhibition of intracellular calcium accumulation by aequorin assay; type: functional, cell-based, HEK293
Sequence of 5-hydroxytryptamine receptor 2A (Homo sapiens, UniProt P28223) (P28223 whole entry): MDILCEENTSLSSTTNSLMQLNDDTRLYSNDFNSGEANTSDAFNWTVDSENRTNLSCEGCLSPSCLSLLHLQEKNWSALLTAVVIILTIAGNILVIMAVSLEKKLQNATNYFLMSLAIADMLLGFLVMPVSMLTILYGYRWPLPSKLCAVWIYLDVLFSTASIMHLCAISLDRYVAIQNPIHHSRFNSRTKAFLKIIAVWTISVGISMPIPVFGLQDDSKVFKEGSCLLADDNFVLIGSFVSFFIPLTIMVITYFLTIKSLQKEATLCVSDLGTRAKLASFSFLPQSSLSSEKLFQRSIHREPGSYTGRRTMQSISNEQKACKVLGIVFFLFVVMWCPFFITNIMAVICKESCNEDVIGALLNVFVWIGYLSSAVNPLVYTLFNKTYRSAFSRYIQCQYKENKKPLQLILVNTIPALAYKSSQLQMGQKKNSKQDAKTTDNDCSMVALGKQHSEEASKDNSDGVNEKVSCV

[3] = biological target: 5-hydroxytryptamine receptor 2B (Homo sapiens, UniProt P41595); assay: Antagonist activity at human 5HT2B receptor expressed in human SH-SY5Y cells by FLIPR assay
Sequence of 5-hydroxytryptamine receptor 2B (P41595 whole entry): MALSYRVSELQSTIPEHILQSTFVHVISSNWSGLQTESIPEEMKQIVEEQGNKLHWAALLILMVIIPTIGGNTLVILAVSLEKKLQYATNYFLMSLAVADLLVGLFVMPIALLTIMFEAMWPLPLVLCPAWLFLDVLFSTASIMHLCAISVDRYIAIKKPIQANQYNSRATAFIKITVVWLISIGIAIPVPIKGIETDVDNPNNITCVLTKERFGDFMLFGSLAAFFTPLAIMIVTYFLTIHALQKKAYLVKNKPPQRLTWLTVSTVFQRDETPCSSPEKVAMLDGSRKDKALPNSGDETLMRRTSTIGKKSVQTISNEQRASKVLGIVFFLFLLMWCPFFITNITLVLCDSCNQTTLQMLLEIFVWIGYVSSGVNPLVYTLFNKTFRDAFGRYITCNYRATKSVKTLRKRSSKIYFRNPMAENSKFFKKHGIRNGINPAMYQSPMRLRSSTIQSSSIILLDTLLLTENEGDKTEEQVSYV

[4] = biological target: T1, 5-hydroxytryptamine receptor 2C (Homo sapiens, UniProt P28335); assay: Antagonist activity at human 5HT2C receptor expressed in human SH-SY5Y cells by FLIPR assay; type: functional, cell-based
T1 sequence (P28335 whole entry): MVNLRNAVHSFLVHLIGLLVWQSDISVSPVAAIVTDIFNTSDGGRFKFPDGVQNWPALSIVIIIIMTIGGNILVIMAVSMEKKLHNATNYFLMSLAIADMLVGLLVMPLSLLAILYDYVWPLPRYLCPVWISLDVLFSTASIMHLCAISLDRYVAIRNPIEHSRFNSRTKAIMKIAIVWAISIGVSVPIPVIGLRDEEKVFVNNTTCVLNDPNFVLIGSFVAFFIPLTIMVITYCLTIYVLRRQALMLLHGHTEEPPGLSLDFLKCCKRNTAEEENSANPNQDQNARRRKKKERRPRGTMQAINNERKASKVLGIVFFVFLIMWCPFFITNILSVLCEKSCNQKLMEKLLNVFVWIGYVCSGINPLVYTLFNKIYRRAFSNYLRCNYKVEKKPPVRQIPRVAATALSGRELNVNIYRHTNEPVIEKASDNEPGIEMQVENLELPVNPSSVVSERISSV

[5] = Oral bioavailability in Sprague-Dawley rat at 3 mg/kg; type: ADME, organism-based; settings: in vivo
Outline: (§1)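 Male Sprague-Dawley rats, cassette dosing. Compounds were given as an iv bolus and as an oral suspension. Blood samples were taken at intervals up to 24 h, processed by protein precipitation and analysed by HPLC-MS/MS.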

Cytochrome P450 2D6 = Cytochrome P450 2D6 (Homo sapiens, UniProt P10635); assay: Inhibition of human CYP2D6 transfected in bactosome expression system by spectrofluorimetry; type: ADME
Sequence of Cytochrome P450 2D6 (P10635 whole entry): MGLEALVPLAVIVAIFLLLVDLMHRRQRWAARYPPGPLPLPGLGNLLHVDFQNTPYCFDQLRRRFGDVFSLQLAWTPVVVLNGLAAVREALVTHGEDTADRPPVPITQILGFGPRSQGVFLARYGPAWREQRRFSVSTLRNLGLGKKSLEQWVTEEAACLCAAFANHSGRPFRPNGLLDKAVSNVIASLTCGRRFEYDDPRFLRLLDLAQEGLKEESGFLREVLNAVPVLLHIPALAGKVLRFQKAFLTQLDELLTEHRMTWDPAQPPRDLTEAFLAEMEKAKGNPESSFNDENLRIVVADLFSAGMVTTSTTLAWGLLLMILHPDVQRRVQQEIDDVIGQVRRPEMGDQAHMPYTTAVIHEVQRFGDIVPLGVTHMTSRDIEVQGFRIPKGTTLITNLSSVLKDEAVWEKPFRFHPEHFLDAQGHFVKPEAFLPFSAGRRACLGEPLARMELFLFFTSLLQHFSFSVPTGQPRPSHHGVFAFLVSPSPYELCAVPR
Outline: (§2)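 Recombinant human CYP Bactosomes (0.1 mg/mL) in 50 mM phosphate buffer, pH 7.4. Compound at 0.1-10 μM was preincubated with fluorogenic substrate for 10 min at 37 °C, and the reaction was started with an NADPH regenerating system. Metabolite fluorescence was followed for 10 min. Substrates: 1A2 ethoxyresorufin 0.5 μM; 2C9 FCA 50 μM; 2C19 BMC 10 μM; 2D6 MMC 10 μM; 3A4 DEF 1 μM or 7-BQ 25 μM. Run in triplicate.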

[6] = biological target: 5-hydroxytryptamine receptor 2A (Rattus norvegicus, UniProt P14842); assay: Displacement of [3H]ketanserin from 5HT2A receptor in Sprague-Dawley rat cortical membrane by liquid scintillation counting
Sequence of 5-hydroxytryptamine receptor 2A (Rattus norvegicus, UniProt P14842) (P14842 whole entry): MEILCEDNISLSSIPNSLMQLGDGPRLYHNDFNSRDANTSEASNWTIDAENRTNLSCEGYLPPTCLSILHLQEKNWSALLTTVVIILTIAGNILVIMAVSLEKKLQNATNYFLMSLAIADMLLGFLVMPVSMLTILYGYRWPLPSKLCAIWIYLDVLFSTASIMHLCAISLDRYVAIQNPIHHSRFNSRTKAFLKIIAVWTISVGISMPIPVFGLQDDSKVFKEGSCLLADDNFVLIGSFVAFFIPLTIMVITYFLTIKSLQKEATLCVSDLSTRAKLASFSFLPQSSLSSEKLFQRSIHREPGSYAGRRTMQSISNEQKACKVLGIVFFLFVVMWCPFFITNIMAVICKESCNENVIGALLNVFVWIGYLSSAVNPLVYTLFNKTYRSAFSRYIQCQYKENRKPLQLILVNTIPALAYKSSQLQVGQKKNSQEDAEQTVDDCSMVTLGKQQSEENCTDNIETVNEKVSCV
Outline: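 Cerebral cortex membranes from male Sprague-Dawley rats (200-250 g), 50 μg/well. Incubated with 1 nM [3H]ketanserin in 50 mM Tris-HCl, 10 mM MgCl2, pH 7.4, for 1 h at 37 °C with shaking. Filtered on PEI-soaked GF/B and counted by scintillation. Nonspecific binding with 10 μM mianserin. Ki by Cheng-Prusoff; mean of two experiments in duplicate.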

Cytochrome P450 2C9 = Cytochrome P450 2C9 (Homo sapiens, UniProt P11712); assay: Inhibition of human CYP2C9 transfected in bactosome expression system by spectrofluorimetry; type: ADME; outline: as §2
Sequence of Cytochrome P450 2C9 (P11712 whole entry): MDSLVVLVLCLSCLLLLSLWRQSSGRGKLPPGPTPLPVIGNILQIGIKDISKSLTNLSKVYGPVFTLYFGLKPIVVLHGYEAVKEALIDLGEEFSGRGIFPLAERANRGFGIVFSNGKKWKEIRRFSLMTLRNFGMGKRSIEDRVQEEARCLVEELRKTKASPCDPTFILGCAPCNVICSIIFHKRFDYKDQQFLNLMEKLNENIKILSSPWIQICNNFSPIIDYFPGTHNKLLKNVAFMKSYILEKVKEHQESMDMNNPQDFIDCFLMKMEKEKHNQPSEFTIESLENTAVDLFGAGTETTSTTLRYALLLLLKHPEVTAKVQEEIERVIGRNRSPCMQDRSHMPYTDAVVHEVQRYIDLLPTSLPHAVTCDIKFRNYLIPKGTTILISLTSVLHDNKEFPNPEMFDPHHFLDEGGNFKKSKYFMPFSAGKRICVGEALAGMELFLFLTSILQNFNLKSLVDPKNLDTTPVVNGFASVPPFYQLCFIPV

[7] = Blood clearance in Sprague-Dawley rat at 1 mg/kg, iv and 3 mg/kg, po; type: ADME, organism-based; settings: whole blood; outline: as §1
[8] = Fraction unbound in rat brain; type: ADME, tissue-based
Histamine H1 receptor [9] = biological target: Histamine H1 receptor (Rattus norvegicus, UniProt P31390); assay: Displacement of [3H]pyrilamine from histamine H1 receptor in Sprague-Dawley rat cortical membrane by liquid scintillation counting
Sequence of Histamine H1 receptor (Rattus norvegicus, UniProt P31390) (P31390 whole entry): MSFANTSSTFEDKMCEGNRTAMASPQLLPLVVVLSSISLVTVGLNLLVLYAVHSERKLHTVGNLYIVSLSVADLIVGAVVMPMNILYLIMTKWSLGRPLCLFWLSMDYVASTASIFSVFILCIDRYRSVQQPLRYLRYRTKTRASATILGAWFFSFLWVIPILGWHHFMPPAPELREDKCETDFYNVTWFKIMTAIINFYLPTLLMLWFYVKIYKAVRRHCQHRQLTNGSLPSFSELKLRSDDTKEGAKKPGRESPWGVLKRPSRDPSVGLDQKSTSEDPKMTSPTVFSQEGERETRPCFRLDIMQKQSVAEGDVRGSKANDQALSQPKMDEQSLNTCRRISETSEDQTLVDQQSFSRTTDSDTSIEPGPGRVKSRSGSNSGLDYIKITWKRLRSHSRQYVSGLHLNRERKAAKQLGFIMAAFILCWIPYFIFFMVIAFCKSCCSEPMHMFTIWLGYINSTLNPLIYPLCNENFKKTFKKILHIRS
Outline: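 Cerebral cortex membranes from male Sprague-Dawley rats (200-250 g), 150 μg/well. Incubated with 0.6 nM [3H]pyrilamine in 50 mM HEPES, pH 7.4, for 2 h at room temperature. Filtered on PEI-soaked GF/B and counted by scintillation. Nonspecific binding with 10 μM cetirizine. Ki by Cheng-Prusoff; mean of two experiments in duplicate.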

[10] = Ratio of drug level in brain to blood in Sprague-Dawley rat at 1 mg/kg, iv and 3 mg/kg, po; type: ADME, organism-based; settings: read-out: BBR
Outline: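 Male Sprague-Dawley rats, cassette dosing, iv bolus or oral suspension. Blood and brain levels were measured by protein precipitation and HPLC-MS/MS. Brain:blood ratio was taken from AUC0-8h after oral dosing, or at 1 h after iv dosing for one compound.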

Cytochrome P450 1A2 = biological target: T2, Cytochrome P450 1A2 (Homo sapiens, UniProt P05177); assay: Inhibition of human CYP1A2 transfected in bactosome expression system by spectrofluorimetry; type: ADME; outline: as §2
T2 sequence (P05177 whole entry): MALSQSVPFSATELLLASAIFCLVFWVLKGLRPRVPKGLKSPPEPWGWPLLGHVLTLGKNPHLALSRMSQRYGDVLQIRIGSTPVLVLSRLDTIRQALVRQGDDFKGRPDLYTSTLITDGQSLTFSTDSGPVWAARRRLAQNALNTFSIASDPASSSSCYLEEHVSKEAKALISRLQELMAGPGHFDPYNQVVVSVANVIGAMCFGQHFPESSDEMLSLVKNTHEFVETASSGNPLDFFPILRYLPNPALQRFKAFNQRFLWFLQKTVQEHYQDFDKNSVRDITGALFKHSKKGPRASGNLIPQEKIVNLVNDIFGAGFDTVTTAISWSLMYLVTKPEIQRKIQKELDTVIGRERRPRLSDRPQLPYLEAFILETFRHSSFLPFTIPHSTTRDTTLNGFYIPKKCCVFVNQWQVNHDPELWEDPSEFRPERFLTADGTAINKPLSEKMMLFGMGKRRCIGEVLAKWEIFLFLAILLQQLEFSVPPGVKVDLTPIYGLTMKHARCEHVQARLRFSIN

[11] = Volume of distribution at steady state in Sprague-Dawley rat at 1 mg/kg, iv and 3 mg/kg, po; type: ADME, organism-based; settings: in vivo, read-out: Vdss; outline: as §1
Cytochrome P450 3A4 = Cytochrome P450 3A4 (Homo sapiens, UniProt P08684); assay: Inhibition of human CYP3A4 transfected in bactosome expression system by spectrofluorimetry; type: ADME; outline: as §2
Sequence of Cytochrome P450 3A4 (P08684 whole entry): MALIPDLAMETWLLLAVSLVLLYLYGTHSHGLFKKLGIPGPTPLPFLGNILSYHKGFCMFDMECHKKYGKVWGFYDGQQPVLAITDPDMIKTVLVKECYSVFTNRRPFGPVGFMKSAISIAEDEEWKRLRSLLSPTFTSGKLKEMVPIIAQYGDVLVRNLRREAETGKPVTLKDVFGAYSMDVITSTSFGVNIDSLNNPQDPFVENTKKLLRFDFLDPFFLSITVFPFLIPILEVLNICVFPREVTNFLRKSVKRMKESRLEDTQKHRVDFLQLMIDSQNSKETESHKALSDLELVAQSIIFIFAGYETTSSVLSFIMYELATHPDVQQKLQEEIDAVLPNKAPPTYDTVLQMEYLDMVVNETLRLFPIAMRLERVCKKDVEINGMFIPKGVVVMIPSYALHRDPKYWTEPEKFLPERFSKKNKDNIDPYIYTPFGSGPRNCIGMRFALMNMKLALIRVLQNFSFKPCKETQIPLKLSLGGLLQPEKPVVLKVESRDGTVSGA

[12] = Half life in Sprague-Dawley rat at 1 mg/kg, iv and 3 mg/kg, po; type: ADME, organism-based; settings: in vivo; outline: as §1
Cytochrome P450 2C19 = Cytochrome P450 2C19 (Homo sapiens, UniProt P33261); assay: Inhibition of human CYP2C19 transfected in bactosome expression system by spectrofluorimetry; type: ADME; outline: as §2
Sequence of Cytochrome P450 2C19 (P33261 whole entry): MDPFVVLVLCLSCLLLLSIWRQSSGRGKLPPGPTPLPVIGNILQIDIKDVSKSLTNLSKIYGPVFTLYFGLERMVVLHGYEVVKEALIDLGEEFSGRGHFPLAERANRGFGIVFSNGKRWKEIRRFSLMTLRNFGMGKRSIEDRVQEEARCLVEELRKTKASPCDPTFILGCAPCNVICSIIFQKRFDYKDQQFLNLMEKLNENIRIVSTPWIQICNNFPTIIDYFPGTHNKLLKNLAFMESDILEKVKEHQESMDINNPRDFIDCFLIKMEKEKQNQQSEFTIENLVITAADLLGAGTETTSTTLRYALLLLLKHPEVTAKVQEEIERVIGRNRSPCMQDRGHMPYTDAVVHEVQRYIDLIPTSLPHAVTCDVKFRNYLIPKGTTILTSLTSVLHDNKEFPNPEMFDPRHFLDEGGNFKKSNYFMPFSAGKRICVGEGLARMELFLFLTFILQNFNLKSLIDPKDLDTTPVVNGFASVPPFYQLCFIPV

[13] = Fraction unbound in rat blood; type: ADME, tissue-based
[14] = biological target: Voltage-gated inwardly rectifying potassium channel KCNH2 (Homo sapiens, UniProt Q12809); assay: Displacement of [3H]dofetilide from human ERG by scintillation proximity assay

Sequence of Histamine H1 receptor (Homo sapiens, UniProt P35367) (P35367 whole entry): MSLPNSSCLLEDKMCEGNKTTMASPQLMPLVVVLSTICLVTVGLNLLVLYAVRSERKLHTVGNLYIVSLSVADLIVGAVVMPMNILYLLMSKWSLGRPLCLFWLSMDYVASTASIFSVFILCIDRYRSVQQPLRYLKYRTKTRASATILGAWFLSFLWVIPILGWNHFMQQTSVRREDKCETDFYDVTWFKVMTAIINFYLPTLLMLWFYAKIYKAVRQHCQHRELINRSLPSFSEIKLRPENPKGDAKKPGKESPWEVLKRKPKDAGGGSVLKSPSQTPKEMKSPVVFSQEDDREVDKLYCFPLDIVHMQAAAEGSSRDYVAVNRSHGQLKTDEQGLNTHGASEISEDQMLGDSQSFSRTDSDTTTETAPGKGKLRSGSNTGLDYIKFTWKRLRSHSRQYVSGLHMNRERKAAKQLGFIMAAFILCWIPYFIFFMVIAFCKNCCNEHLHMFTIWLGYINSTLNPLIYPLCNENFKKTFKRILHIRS

Row | SMILES | Ki (Histamine H1 receptor [1]) [nM] | Ki [2] [nM] | Ki [3] [nM] | Ki [4] [nM] | further results
1 | O=C(O)CC1CCN(C2CC[C@]3(Cc4ccccc4Cc4ccccc43)C2)C1 (some centres not stated) | 31.6 | 20 | 1000 | 20 | –
2 | O=C(O)[C@H]1[C@@H]2CN(C3CCC4(Cc5ccccc5Cc5ccccc54)C3)C[C@@H]21 (some centres not stated) | 39.8 | 631 | > 2000 | > 2000 | –
3 | O=C(O)CC1CN(C2CCC3(Cc4ccccc4Cc4ccccc43)C2)C1 (configuration not stated) | 316 | 50.1 | 39.8 | > 2000 | –
4 | O=C(O)C=C1CN(C2CCC3(Cc4ccccc4Cc4ccccc43)C2)C1 (configuration not stated) | 200 | 50.1 | 251 | 251 | –
5 | O=C(O)C1=CCCN(C2CCC3(Cc4ccccc4Oc4ccccc43)C2)C1 (configuration not stated) | 100 | 398 | > 2000 | > 2000 | –
6 | O=C(O)C1=CCN(C2CCC3(Cc4ccccc4Oc4ccccc43)C2)CC1 (configuration not stated) | 50.1 | 25.1 | > 2000 | 1000 | bioavailability [5]: 37%; IC50 (Cytochrome P450 2D6): > 10000 nM; Ki [6]: 105 nM; IC50 (Cytochrome P450 2C9): > 10000 nM; clearance [7]: 16 mL/min/kg; fraction unbound [8]: 0.027; Ki (Histamine H1 receptor [9]): 20 nM; Kp [10]: 1.8; IC50 (Cytochrome P450 1A2): > 10000 nM; Vd [11]: 2.7 L/kg; IC50 (Cytochrome P450 3A4): > 10000 nM; half-life [12]: 3 h; IC50 (Cytochrome P450 2C19): > 10000 nM; fraction unbound [13]: 0.103
7 | O=C(O)C1CCN(C2CCC3(Cc4ccccc4Oc4ccccc43)C2)CC1 (configuration not stated) | 79.4 | 316 | 1580 | – | –
8 | O=C(O)C1(F)CCN(C2CCC3(Cc4ccccc4Oc4ccccc43)C2)CC1 (configuration not stated) | 158 | 398 | > 2000 | > 2000 | –
9 | O=C(O)[C@@H]1CCCN(C2CCC3(Cc4ccccc4Oc4ccccc43)C2)C1 (some centres not stated) | 126 | 100 | > 2000 | – | –
10 | O=C(O)C1=CCCN(C2CCC3(C2)C(=O)c2ccccc2Cc2ccccc23)C1 (configuration not stated) | 79.4 | > 2000 | – | > 2000 | –
11 | O=C(O)C1CCN(C2CCC3(C2)C(=O)c2cc(Cl)ccc2Oc2ccccc23)CC1 (configuration not stated) | 1000 | 398 | > 2000 | – | –
12 | O=C(O)C1CCN(C2CCC3(C2)C(=O)c2cc(F)ccc2Sc2ccccc23)CC1 (configuration not stated) | 200 | 126 | > 2000 | > 2000 | –
13 | O=C(O)[C@@H]1CCCN(C2CCC3(C2)C(=O)c2cc(Cl)ccc2Oc2ccccc23)C1 (some centres not stated) | 200 | > 2000 | > 2000 | – | –
14 | O=C(O)[C@@H]1CCCN(C2CC[C@]3(Cc4ccccc4Cc4ccccc43)C2)C1 (some centres not stated) | 20 | 63.1 | 1260 | 31.6 | –
15 | O=C(O)CC1CCN(C2CCC3(Cc4ccccc4Cc4ccccc43)C2)CC1 (configuration not stated) | 25.1 | 631 | 1000 | > 2510 | –
16 | O=C(O)C1(O)CCN(C2CCC3(Cc4ccccc4Cc4ccccc43)C2)CC1 (configuration not stated) | 50.1 | 100 | 251 | 126 | –
17 | CC1(C(=O)O)CCN(C2CCC3(Cc4ccccc4Cc4ccccc43)C2)CC1 (configuration not stated) | 50.1 | 39.8 | 3.16 | 15.8 | –
18 | O=C(O)C1=CCN(C2CCC3(Cc4ccccc4Cc4ccccc43)C2)CC1 (configuration not stated) | 39.8 | 79.4 | > 2000 | 200 | –
19 | O=C(O)C1=CCCN(C2CCC3(Cc4cc(F)ccc4Cc4ccccc43)C2)C1 (configuration not stated) | 39.8 | > 759 | > 2000 | 316 | –
20 | O=C(O)C1(F)CCCN(C2CC[C@]3(Cc4ccccc4Cc4ccccc43)C2)C1 (some centres not stated) | 794 | 79.4 | > 2000 | 1580 | –
21 | O=C(O)C1=CCCN(C2CC[C@@]3(Cc4ccccc4Cc4ccccc43)C2)C1 (some centres not stated) | 158 | 3980 | > 2000 | > 2000 | –
22 | O=C(O)C1CN(C2CC[C@]3(Cc4ccccc4Cc4ccccc43)C2)CCO1 (some centres not stated) | 63.1 | 100 | > 2000 | 316 | –
23 | O=C(O)C1CN(C2CC[C@]3(Cc4ccccc4Cc4ccccc43)C2)CCN1 (some centres not stated) | 100 | 316 | 1260 | 200 | –
24 | O=C(O)CCNC1CC[C@]2(Cc3ccccc3Cc3ccccc32)C1 (some centres not stated) | 10 | 158 | > 2000 | 100 | IC50 [14]: 63100 nM
25 | O=C(O)CCNC1CC[C@@]2(Cc3ccccc3Cc3ccccc32)C1 (some centres not stated) | 25.1 | 2000 | > 2000 | > 2000 | IC50 [14]: > 63100 nM
26 | O=C(O)C1CCN(C2CC[C@]3(Cc4ccccc4Cc4ccccc43)C2)C1 (some centres not stated) | 15.8 | 20 | 100 | 15.8 | –
27 | CC1(C(=O)O)CCN(C2CC[C@]3(Cc4ccccc4Cc4ccccc43)C2)C1 (some centres not stated) | 12.6 | 12.6 | 10 | 20 | –
28 | O=C(O)C1=CCCN(C2CC[C@]3(Cc4ccccc4Cc4ccccc43)C2)C1 (single isomer, unassigned; stereoisomer 1) | 25.1 | 126 | – | 158 | bioavailability [5]: 80%; IC50 (Cytochrome P450 2D6): > 10000 nM; Ki [6]: 117 nM; IC50 (Cytochrome P450 2C9): > 10000 nM; clearance [7]: 2 mL/min/kg; fraction unbound [8]: 0.03; Ki (Histamine H1 receptor [9]): 8.71 nM; Kp [10]: 0.1; IC50 (Cytochrome P450 1A2): > 10000 nM; Vd [11]: 0.4 L/kg; IC50 (Cytochrome P450 3A4): > 10000 nM; half-life [12]: 2.4 h; IC50 (Cytochrome P450 2C19): > 10000 nM; fraction unbound [13]: 0.024
29 | O=C(O)C1=CCCN(C2CC[C@]3(Cc4ccccc4Cc4ccccc43)C2)C1 (stereo in doubt; 48) | 20 | > 2000 | > 2000 | > 2000 | –
30 | CN1CCC(=C2c3ccccc3CC(=O)c3sccc32)CC1 [KETOTIFEN] | – | – | 31.6 | 200 | –
